ChEMBL document CHEMBL3091366, “New 5-Aryl-1H-imidazoles display in vitro antitumor activity against apoptosis-resistant cancer models, including melanomas, through mitochondrial targeting” (J Med Chem, 2013)

Assays:
Assay type in all cases: functional, cell-based
[1] = test system: T98G; experiment: Cytotoxicity against apoptotic-resistant human T98G cells assessed as growth inhibition after 72 hrs by MTT-based colorimetric assay; conditions: Homo sapiens, T98G, 72 h
Procedure, shortened: (§1)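 MTT colorimetric assay, 72 h exposure to the fumarate salt. Read-out is reduction of MTT to formazan by living cells. IC50 is the concentration that reduces the whole cell population by 50%. Six replicates per condition. Where compounds were not tested on every line, apoptosis-sensitive lines were PC3, MCF-7, LoVo and B16F10, and apoptosis-resistant lines were U373, T98G, A549 and SK-MEL-28.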

[2] = test system: LoVo; experiment: Cytotoxicity against apoptotic-sensitive human LoVo cells assessed as growth inhibition after 72 hrs by MTT-based colorimetric assay; conditions: Homo sapiens, LoVo, 72 h; procedure, shortened: as §1
[3] = test system: PC-3; experiment: Cytotoxicity against apoptotic-sensitive human PC3 cells assessed as growth inhibition after 72 hrs by MTT-based colorimetric assay; conditions: Homo sapiens, PC-3, 72 h; procedure, shortened: as §1
[4] = test system: B16-F10; experiment: Cytotoxicity against apoptotic-sensitive mouse B16F10 cells assessed as growth inhibition after 72 hrs by MTT-based colorimetric assay; conditions: B16-F10, 72 h; procedure, shortened: as §1
[5] = test system: A549; experiment: Cytotoxicity against apoptotic-resistant human A549 cells assessed as growth inhibition after 72 hrs by MTT-based colorimetric assay; conditions: Homo sapiens, A549, 72 h; procedure, shortened: as §1
[6] = test system: MCF7; experiment: Cytotoxicity against apoptotic-sensitive human MCF7 cells assessed as growth inhibition after 72 hrs by MTT-based colorimetric assay; conditions: Homo sapiens, MCF7, 72 h; procedure, shortened: as §1
[7] = test system: SK-MEL-28; experiment: Cytotoxicity against apoptotic-resistant human SK-MEL-28 cells assessed as growth inhibition after 72 hrs by MTT-based colorimetric assay; conditions: Homo sapiens, SK-MEL-28, 72 h; procedure, shortened: as §1

Question: What does the source list for `C=CCCCCOc1ncc(-c2cc(F)c(F)cc2OC)n1C`?
Answer: IC50 [1]: 53 µM; IC50 [2]: 36 µM; IC50 [3]: 40 µM; IC50 [4]: 43 µM; IC50 [5]: 43 µM; IC50 [6]: 32 µM; IC50 [7]: 40 µM

Question: For `C=CCCCCOc1ncc(-c2ccc(Cl)cc2OC)n1C`, which IC50 [1] is on record?
Answer: 67 µM

Question: What about the IC50 [2] of the same compound?
Answer: 35 µM

Question: What about the IC50 [3] of the same compound?
Answer: 36 µM

Question: What about the IC50 [4] of the same compound?
Answer: 43 µM

Question: And the IC50 [5]?
Answer: 47 µM

Question: And the IC50 [6]?
Answer: 37 µM

Question: What about the IC50 [7] of the same compound?
Answer: 50 µM

Question: With `Cn1c2cnc1OCC/C=C\CCCCOc1ccccc1-2` as the compound, how does the IC50 [1] read?
Answer: 100 µM

Question: And the IC50 [2]?
Answer: 40 µM

Question: And the IC50 [3]?
Answer: 62 µM

Question: What about the IC50 [4] of the same compound?
Answer: 70 µM

Question: What about the IC50 [5] of the same compound?
Answer: 74 µM

Question: And the IC50 [6]?
Answer: 63 µM

Question: What about the IC50 [7] of the same compound?
Answer: 85 µM

Question: How did the IC50 [1] turn out when `CCCCCCOc1ncc(-c2ccccc2OC)n1C` was run?
Answer: 58 µM

Question: And the IC50 [2]?
Answer: 27 µM

Question: And the IC50 [3]?
Answer: 33 µM

Question: And the IC50 [4]?
Answer: 38 µM

Question: What about the IC50 [5] of the same compound?
Answer: 37 µM

Question: What about the IC50 [6] of the same compound?
Answer: 27 µM

Question: And the IC50 [7]?
Answer: 43 µM

Question: `C=CCCCCOc1ncc(-c2cccc(OC)c2OC)n1C` was tested. Which IC50 [1] did it give?
Answer: 35 µM

Question: What about the IC50 [2] of the same compound?
Answer: 11 µM

Question: What about the IC50 [3] of the same compound?
Answer: 36 µM

Question: And the IC50 [4]?
Answer: 27 µM

Question: And the IC50 [5]?
Answer: 43 µM

Question: And the IC50 [6]?
Answer: 28 µM

Question: What about the IC50 [7] of the same compound?
Answer: 27 µM

Question: Which results are given for `COc1ccc(C)cc1-c1cnc(OCCCCc2ccccc2)n1C`?
Answer: IC50 [1]: 44 µM; IC50 [2]: 27 µM; IC50 [3]: 43 µM; IC50 [4]: 34 µM; IC50 [5]: 40 µM; IC50 [6]: 28 µM; IC50 [7]: 42 µM

Question: What does the source list for `C=CCCCCOc1nc(-c2ccccc2OC)cn1C`?
Answer: IC50 [1]: > 100 µM; IC50 [2]: 81 µM; IC50 [3]: 86 µM; IC50 [4]: 69 µM; IC50 [5]: 91 µM; IC50 [6]: 77 µM; IC50 [7]: > 100 µM

Question: With `C=CCCCCOc1ncc(-c2cc(C(C)C)ccc2OC)n1C` as the compound, how does the IC50 [1] read?
Answer: 6 µM

Question: And the IC50 [2]?
Answer: 3 µM

Question: What about the IC50 [3] of the same compound?
Answer: 9 µM

Question: What about the IC50 [4] of the same compound?
Answer: 7 µM

Question: And the IC50 [5]?
Answer: 4 µM

Question: What about the IC50 [6] of the same compound?
Answer: 18 µM

Question: What about the IC50 [7] of the same compound?
Answer: 3 µM

Question: With `CCCCOc1ncc(-c2ccccc2OC)n1C` as the compound, how does the IC50 [1] read?
Answer: 96 µM

Question: And the IC50 [2]?
Answer: 39 µM

Question: And the IC50 [3]?
Answer: 71 µM

Question: And the IC50 [4]?
Answer: 71 µM

Question: What about the IC50 [5] of the same compound?
Answer: 87 µM

Question: What about the IC50 [6] of the same compound?
Answer: 55 µM

Question: What about the IC50 [7] of the same compound?
Answer: 82 µM

Question: `C=CCCCCOc1ncc(-c2cc(C(F)(F)F)ccc2OC)n1C` was tested. Which IC50 [1] did it give?
Answer: 88 µM

Question: What about the IC50 [2] of the same compound?
Answer: 51 µM

Question: What about the IC50 [3] of the same compound?
Answer: 57 µM

Question: And the IC50 [4]?
Answer: 59 µM

Question: And the IC50 [5]?
Answer: 62 µM

Question: What about the IC50 [6] of the same compound?
Answer: 61 µM

Question: And the IC50 [7]?
Answer: 56 µM

Question: How did the IC50 [1] turn out when `COc1ccccc1-c1cnc(OCC(F)(F)C(F)(F)C(F)(F)C(F)(F)C(F)(F)F)n1C` was run?
Answer: 78 µM

Question: What about the IC50 [2] of the same compound?
Answer: 51 µM

Question: And the IC50 [3]?
Answer: 72 µM

Question: And the IC50 [4]?
Answer: 38 µM

Question: And the IC50 [5]?
Answer: 83 µM

Question: What about the IC50 [6] of the same compound?
Answer: 63 µM

Question: And the IC50 [7]?
Answer: 66 µM

Question: What does the source list for `COc1ccccc1-c1cnc(OCCCc2ccccc2)n1C`?
Answer: IC50 [1]: 3 µM; IC50 [2]: 3 µM; IC50 [3]: 27 µM; IC50 [4]: 7 µM; IC50 [5]: 3 µM; IC50 [6]: 3 µM; IC50 [7]: 4 µM

Question: How did the IC50 [1] turn out when `C=CCCCCOc1nccn1C` was run?
Answer: > 100 µM

Question: And the IC50 [2]?
Answer: > 100 µM

Question: What about the IC50 [3] of the same compound?
Answer: > 100 µM

Question: What about the IC50 [4] of the same compound?
Answer: 51 µM

Question: And the IC50 [5]?
Answer: > 100 µM

Question: And the IC50 [6]?
Answer: > 100 µM

Question: And the IC50 [7]?
Answer: > 100 µM
